Rows were chosen to be rich in hits. Some 1.6% of all compounds tested hit in one or more screens of this group.
LMPTP inh – LMPTP phosphatase inhibitors, primary screen, biochemical, fluorescence intensity, uHTS. recombinant LMPTP-A, OMFP fluorogenic substrate. inhibition, % at 20 µM. 360,000 compounds, 0.22% hits. AID 651560, 2012;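 active = compounds that cut the enzyme signal by at least half of the control window in the single-dose screen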;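 also: plate controls were DMSO wells with enzyme plus substrate for no effect and substrate without enzyme for full effect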
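material = LMPTP-A | quantity = 0.625 nM enzyme | reagent = OMFP substrate, 400 µM final | buffer or medium = Bis-Tris pH 6.0, DTT, detergent | detection = endpoint fluorescence intensity from OMFP dephosphorylation | dosing = single 20 µM dose | read-out basis = % inhibition relative to no-enzyme and uninhibited control wells | control set = no-enzyme and uninhibited controls | timing = 50 min at room temperature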
Scp1 inh – Scp-1 phosphatase inhibitors, primary screen, biochemical, colorimetric, uHTS; inhibition, % at 20 µM; 340,000 compounds, 0.88% hits; Recombinant Scp1, phosphopeptide, malachite green phosphate absorbance; Carboxy-terminal domain RNA polymerase II polypeptide A small phosphatase 1 (Homo …;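 active = inhibition above about 50% at 20 µM, limit read from the data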;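 also: plate controls were DMSO wells with enzyme for no effect and wells lacking enzyme for full effect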
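System: truncated SCP-1 phosphatase (76-261aa); medium: Tris acetate buffer pH 5.5 with MgCl2 and Tween-20; incubation: 45 min room-temperature reaction, 5 min colour, 30 min stabiliser; compound: single 20 µM dose, 1% DMSO; reagent: Phosphorylated 17-residue peptide substrate; read-out: % inhibition at 20 µM; technique: colorimetric free-phosphate detection, absorbance 630 nm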
DNMT1 block – human DNMT1 methyltransferase inhibitors, primary screen, biochemical, molecular beacon, fluorescence, HinP1I cleavage, uHTS. DNA (cytosine-5)-methyltransferase 1 (Homo sapiens), P26358. 360,000 compounds, 0.83% hits. AID 588458, 2011. inhibition (reported as % activation of signal), % at 10 µM; in the data active = inhibition above about 50%
STEP inh – STEP phosphatase inhibitors, primary screen, biochemical, fluorescence intensity, uHTS; recombinant STEP, OMFP fluorogenic substrate; inhibition, % at 20 µM; Tyrosine-protein phosphatase non-receptor type 5 (Homo sapiens), P54829; 360,000 compounds, 0.25% hits;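 active = inhibition at 20 µM, scaled per plate between control wells, above about 37%, limit read from the data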;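 also: 0% = DMSO with enzyme and substrate and 100% = substrate only without enzyme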
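Material: STEP (striatal-enriched tyrosine phosphatase) enzyme, cell-free; Compound dosing: 20 µM single dose in 1% DMSO; Technique: fluorescence read at 480 nm ex / 540 nm em; Times: reaction 20 min, ambient temperature; Medium: 50 mM Bis-Tris pH 6.0 with 2.5 mM DTT and 0.005% Tween 20; Also added: OMFP at 25 µM.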
CFTR F508del cor – F508del CFTR correction, initial screen, CFBE line, single point; CFBE cells, YFP halide quenching; stimulated with forskolin plus potentiator P3; % fluorescence drop versus neutral controls; activity (quench increase), % at 7.58 µM; 350,000 compounds, 0.36% hits; AID 720511, 2013;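 active = mean added fluorescence quench of at least 8% versus neutral control, with both replicates also reaching 8%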;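 also: cells transiently co-express mutant CFTR-F508del with the halide-sensitive YFP; corrector assay measuring rescue of mutant channel to the surface after 24 h compound exposure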
SUMO1-SIM PPI – modulators of SUMO1 protein-protein interactions, primary screen, biochemical, uHTS | Small ubiquitin-related modifier 1 (Homo sapiens), P63165 | 360,000 compounds, 0.33% hits | inhibition, % at 20 µM | SUMO1 binding to a labelled peptide, TR-FRET, 1 h; in the data active = inhibition above about 37%
Scp1 confirm – Scp-1 phosphatase inhibitors, retest, confirmation, biochemical, colorimetric, single concentration; shares compounds with Scp1 inh; inhibition, % at 20 µM; recombinant SCP-1 catalytic domain, phosphate release, malachite green absorbance; 2,500 compounds, 61% hits; AID 540281, 2011;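 also: plate controls were DMSO with enzyme for no effect and buffer wells lacking enzyme for full effect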
MG interference – colorimetric readout interference by compounds, confirmation, artefact control for Scp-1 inhibitor project, biochemical, single concentration; apparent inhibition (interference), % at 20 µM; shares compounds with Scp1 inh; 2,500 tested, under 10 active; Colorimetric interference counterscreen, malachite green absorbance 630 nm;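 also: compounds added after enzyme reaction finished so only phosphate colour detection is probed; plate controls were DMSO wells with completed Scp-1 reaction for no effect and substrate wells lacking enzyme for full effect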
Scp-1 Tm shift – Scp-1 binding by thermal shift, confirmation, orthogonal assay for Scp-1 inhibitor project, biophysical, differential scanning fluorimetry | thermal shift relative to vanadate control, % at 40 µM | 1,500 compounds, 25% hits | AID 540329, 2011 | Recombinant SCP1, Sypro Orange thermal shift Tm | shares compounds with Scp1 inh;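 active = substances whose mean melting-temperature shift, as a percentage of the reference inhibitor's shift, reaches about 5.3%, limit read from the data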;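 also: 0% = Tm of DMSO wells and 100% = Tm with sodium orthovanadate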
The depositor's hits bear a star; . = not tested or not shown.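 The calls were made as follows, unless noted: active = inhibition of at least 30% at 20 µM; inactive = the rest.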

SMILES	LMPTP inh	Scp1 inh	DNMT1 block	STEP inh	CFTR F508del cor	SUMO1-SIM PPI	Scp1 confirm	MG interference	Scp-1 Tm shift
Cc1ccccc1-c1cnc2c(c1)C(=O)N([C@@H](C)CO)C[C@@H](C)[C@@H](CN(C)Cc1cncnc1)O2	.	.	.	.	0.0	.	.	.	.
O=C1OC(/C=C/c2ccccc2)=NC/1=C/C=C/c1ccccc1	-1.5	69.8*	13.0	7.2	.	-9.7	13.1	-3.2	.
C[N+]1(C)CCC(=C2c3ccccc3CC(=O)c3sccc32)CC1	0.0	97.1*	2.2	5.4	.	12.3	2.7	-3.2	.
CC(=O)c1ccc(OCCOc2ccc([N+](=O)[O-])cc2)cc1	0.0	-10.4	2.4	0.2	.	-19.9	.	.	.
O=C(C[C@H]1C[C@H]2c3cc(NC(=O)CC4CC4)ccc3O[C@H]2[C@@H](CO)O1)NCc1cccnc1	.	.	.	.	0.6	.	.	.	.
Oc1ccc2ccccc2c1/C=N/Nc1nnc(-c2ncc[nH]2)c2ccccc12	2.8	-4.3	27.2	-3.6	.	-2.0	.	.	.
O=C(NC(Cc1ccccc1)c1nc2ccccc2[nH]1)C1CC(=O)N(c2ccc3c(c2)OCCO3)C1 (stereo unspecified)	-0.1	71.8*	-11.2	-1.4	.	1.8	34.2*	-14.5	-5.7
C#CCn1c(=O)cc(C)c2ccccc21	-0.4	-6.2	0.0	-1.5	-3.8	2.6	.	.	.
CC1CCN(C(=O)COC(=O)/C=C/c2ccco2)CC1	2.2	65.0*	37.9	9.9	3.7	-11.7	25.0	-16.7	.
COc1ccc(CCn2c(C(C)C)nc3c(c(=O)c4ccccc4n3C)c2=O)cc1	4.2	58.5*	-1.8	2.2	.	11.5	11.4	5.5	.
O=C(CNC(=O)Cc1ccccc1)NCC(=O)N1CCCCC1	-1.6	-8.3	-0.2	-0.2	-0.9	1.9	.	.	.
COc1ccc(NC(=O)N(C)C[C@H]2Oc3ccc(NC(=O)Nc4ccc(C(F)(F)F)cc4)cc3C(=O)N([C@H](C)CO)C[C@@H]2C)cc1	3.3	50.4*	-17.6	-0.2	-2.4	4.6	12.8	-7.1	.
CCN(CCNC(=O)C1CC(=O)N(CCc2ccccc2)C1)c1ccccc1 (stereo unspecified)	-1.2	-1.9	-1.4	-1.4	.	0.3	-0.4	-9.8	.
COc1ccc2nc(SCC(=O)NN)cc(C)c2c1	0.5	86.9*	-14.6	3.0	.	-1.7	-8.4	-11.2	.
O=C(CSc1ccsc1[N+](=O)[O-])NCc1ccco1	3.6	56.7*	29.0	4.7	2.1	-10.2	61.1*	-15.6	4.9
C[C@H]1CN([C@@H](C)CO)C(=O)Cc2cc(NC(=O)Nc3ccc(F)cc3)ccc2O[C@@H]1CN(C)Cc1ccc(C(F)(F)F)cc1	.	.	.	.	1.3	.	.	.	.
O=C(CCN1C(=O)/C(=C/c2ccc(F)cc2)SC1=S)Nc1cc([N+](=O)[O-])ccc1O	13.0	64.0*	1.5	14.7	0.1	-4.1	50.1*	-14.5	7.2*
O=C(COC(=O)c1c2c(nc3ccccc13)/C(=C/c1cccc([N+](=O)[O-])c1)CCC2)NC1CCS(=O)(=O)C1 (stereo unspecified)	0.4	1.6	-16.3	-0.1	.	-13.8	.	.	.
CCC(=O)Nc1ccc2c(c1)OC[C@@H](C)N(C(=O)CC1CC1)C[C@H](C)[C@H](OC)CN(C)C2=O	.	.	.	.	2.6	.	.	.	.
